Consider two molecules from article PMC9850772 (ACS Omega, 2023).

Series [1] relates to A431 tumor-bearing xenograft mice. Briefly: PET/CT imaging, time-activity curves in A431 tumor-bearing xenograft mice. The series is classed as in vivo. The settings on record: TACs. A digest of the protocol:
(§1)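 Dynamic PET over 90 min p.i., then CT at 45 kVp and 0.4 mA. […] Images reconstructed by 2D-MLEM (12 iterations, 0.5 mm voxels) with scatter and decay correction. Frames 10 × 1, 10 × 2, 6 × 5 and 3 × 10 min. Volumes of interest drawn on heart, kidneys, tumour and muscle; SUV per frame gave time-activity curves.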

Experiment in series [2]: as above
The series is classed as in vivo. The settings on record: female, BALB/c-AnN-Foxn-1^nu/nu-Rj (nude), mouse, iv, TAC. A digest of the protocol:
as §1

The next series can be described thus: logD. The series is classed as physicochemical. Conditions: pH 7.4. A digest of the protocol:
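68Ga-labelled test compound (0.5–2 MBq) was partitioned between 1-octanol and 0.05 M phosphate buffer, pH 7.4. Tubes were shaken for 5 min and centrifuged at 13,000 rpm for 2 min. Aliquots of each phase were γ-counted. Three experiments, each in triplicate.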

The nature of series [3]: Stability toward peptidase degradation in human serum. The series is classed as in vitro ADME. The essentials:
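68Ga-labelled test compound (10–30 MBq, pH 7.4) was added to pooled human serum and kept at 37 °C. Aliquots were taken at 0, 15, 30, 45, 60 and 90 min and mixed with an equal volume of ice-cold ethanol. They were held on ice for 5 min and centrifuged. Supernatant and pellet activity were counted, and the supernatant was run on radio-HPLC. Three runs per radioligand.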

Series [4] concerns A431 tumor-bearing xenograft mice. Description: Ex vivo biodistribution in A431 tumor-bearing xenograft mice.
Experiment in series [5]: as above
Conditions: mouse, intravenous, 5 MBq.

For the molecule `CC[C@H](C)[C@H](NC(=O)[C@@H](NC(=O)[C@H](CC(N)=O)NC(=O)[C@H](CCC(N)=O)NC(=O)[C@@H]1CCCN1C(=O)[C@@H](NC(=O)[C@H](Cc1ccc(O)cc1)NC(=O)CNC(=O)[C@H](Cc1ccc(O)cc1)NC(=O)[C@H](Cc1c[nH]c2ccccc12)NC(=O)[C@H](Cc1c[nH]cn1)NC(=O)[C@H](Cc1ccc(O)cc1)NC(=O)CCOCCOCCOCCOCCC(=O)NCCCN(CCCNC(=O)CCOCCOCCOCCOCCC(=O)NCCCC[C@@H]1NC(=O)[C@@H](Cc2ccc(O)cc2)NC(=O)[C@H](CC(=O)O)NC(=O)CNC(=O)[C@H](CCCNC(=N)N)NC1=O)CC(=O)NCCOCCOCCOCCOCCC(=O)N[C@@H](CCCCNC(=O)CC[C@H](C(=O)O)N1CCN(CC(=O)O)CCN(CC(=O)O)CC1)C(N)=O)[C@@H](C)O)C(C)C)C(=O)O` [[^68Ga]Ga-1, metal not drawn], the “time at which accumulation in tumor, muscle and heart reached the plateau phase” value in series [1] stood at 15 min p.i. Further, the SUV turned out to be 0.18 ± 0.16 SUV in series [2] (muscle, SUVmuscle, under EGFR blockade (hEGF)); 0.27 ± 0.16 SUV in series [2] (muscle, SUVmuscle, without blocking); 0.45 ± 0.44 SUV in series [2] (tumor, SUVtumor, under EGFR blockade (hEGF)). The molecule also yielded a logD in the series “logD” of -3.07. Also, in series [3], the half-life came out at 4.53 h. Moreover, the “uptake into liver and lungs under EGFR blocking” value in series [4] (co-application of hEGF) is “not reduced”. The “tumor uptake under EGFR blocking” value in series [4] (co-application of hEGF, 2 h p.i.) is given as “did not decrease”. Also, the “decrease of absolute tumor uptake” value in series [4] (integrin blockade with excess of c(RGDyK), 120 min p.i.) came to 87%. In addition, the tissue uptake at 2 h was determined as 4.49 ± 2.17 %ID/g in series [5] (blood), 88 ± 28.5 %ID/g in series [5] (kidney) and 2.79 ± 1.66 %ID/g in series [5] (tumor).
In “logD”, `CC[C@H](C)[C@H](NC(=O)[C@@H](NC(=O)[C@H](CC(N)=O)NC(=O)[C@H](CCC(N)=O)NC(=O)[C@@H]1CCCN1C(=O)[C@@H](NC(=O)[C@H](Cc1ccc(O)cc1)NC(=O)CNC(=O)[C@H](Cc1ccc(O)cc1)NC(=O)[C@H](Cc1c[nH]c2ccccc12)NC(=O)[C@H](Cc1c[nH]cn1)NC(=O)[C@H](Cc1ccc(O)cc1)NC(=O)CCOCCOCCOCCOCCOCCOCCC(=O)NCCCN(CCCNC(=O)CCOCCOCCOCCOCCOCCOCCC(=O)NCCCC[C@@H]1NC(=O)[C@@H](Cc2ccccc2)NC(=O)[C@H](CC(=O)O)NC(=O)CNC(=O)[C@H](CCCNC(=N)N)NC1=O)CC(=O)NCCOCCOCCOCCOCCC(=O)N[C@@H](CCCCNC(=O)CC[C@H](C(=O)O)N1CCN(CC(=O)O)CCN(CC(=O)O)CC1)C(N)=O)[C@@H](C)O)C(C)C)C(=O)O` [[^68Ga]Ga-2, metal not drawn] came in with a logD of -3.44. This molecule had a half-life in series [3] of 3.95 h.

By logD is commonly meant the decadic logarithm of the distribution of all forms, ionised or not, between an organic phase and buffer at a given pH. By half-life is commonly meant the time needed for the level to fall by half in the phase considered. A higher half-life goes with slow decline. What is called tissue uptake is the share of the injected amount in each gram of the tissue. A low value points to low uptake.
